Reference: ChEMBL document CHEMBL3792343, “10-Boronic acid substituted camptothecin as prodrug of SN-38” (Eur J Med Chem, 2016)
pIC50: −log10 of the molar value. The source made the active and inactive calls. No cut-off for these calls is given here.

Key:
HT-29 = experiment: Cytotoxicity against human HT-29 cells assessed as growth inhibition after 72 hrs by SRB assay; type: functional, cell-based; conditions: HT-29, 72 h
Outline: (§1)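 Cells from ATCC, 6,000–10,000 per well, treated in triplicate with graded concentrations for 72 h at 37 °C. Growth inhibition read by sulforhodamine B staining; IC50 taken from dose–response curves.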

MCF7 [1] = experiment: Retention time in human MCF7 cells at 10^-5 M by HPLC analysis; type: ADME, cell-based; conditions: mcf7, 10 µM
Outline: (§2)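 MCF-7 cells exposed to 10^-5 M prodrug for 2 days; culture medium collected, centrifuged to remove cells, diluted to fixed volume and analysed by HPLC. Prodrug and SN-38 identified by retention time; relative amounts taken from chromatographic peak areas.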

[2] = Cytotoxicity against human U87MG cells assessed as growth inhibition after 72 hrs by SRB assay; type: functional, cell-based, U-87MG ATCC; conditions: U-87 MG; outline: as §1
[3] = Cytotoxicity against human HCT15 cells assessed as growth inhibition after 72 hrs by SRB assay; type: functional, cell-based; conditions: HCT-15, 72 h; outline: as §1
MCF7 [4] = experiment: Cytotoxicity against human MCF7 cells assessed as growth inhibition after 72 hrs by SRB assay; type: functional, cell-based; conditions: MCF7, 72 h; outline: as §1
MDA-MB-231 = experiment: Cytotoxicity against human MDA-MB-231 cells assessed as growth inhibition after 72 hrs by SRB assay; type: functional, cell-based; conditions: MDA-MB-231, 72 h; outline: as §1
U-251 = experiment: Cytotoxicity against human U251 cells assessed as growth inhibition after 72 hrs by SRB assay; type: functional, cell-based; conditions: U-251, 72 h; outline: as §1
[5] = Antitumor activity against human U87MG cells xenografted in mouse assessed as tumor volume at 15 mg/kg, ip administered as q3w/14 days regime relative to control; type: functional, U-87MG ATCC
Outline: (§3)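 Mice bearing U87MG xenografts randomised at about 130 mm3 tumour volume (n = 12 control, n = 6 per treatment); dosing i.p. three times a week to end of study (q3w/14). Read-out is relative tumour volume (RTV), with T/C (%) versus untreated control; significance by Student's t-test.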

Mus musculus [6] = experiment: Toxicity in mouse xenografted with human U87MG cells assessed as death at 15 mg/kg, ip administered as q3w/14 days regime; type: organism-based, U-87MG ATCC; conditions: in vivo, 336 h
Mus musculus [7] = experiment: Toxicity in mouse xenografted with human U87MG cells assessed as change in body weight at 15 mg/kg, ip administered as q3w/14 days regime (reference value: 23.12%); type: organism-based, U-87MG ATCC; conditions: in vivo, 336 h
[8] = Prodrug activation in pH 7.4 phosphate buffer assessed as H2O2-mediated SN38 release incubated for 8 hrs by HPLC analysis; conditions: pH 7.4, 8 h
Outline: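 Prodrug (1 mM) in phosphate buffer pH 7.4 with H2O2 at 0.5–10 mM final, 37 °C for 8 h. Quenched with equal volume of 50 mM sodium thiosulfate; SN-38 release quantified by HPLC.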

Mus musculus [9] = experiment: Toxicity in mouse xenografted with human U87MG cells assessed as anaphylactic reaction at 2 mg/kg, ip administered as q3w/14 days regime; type: organism-based, U-87MG ATCC; conditions: in vivo, 336 h
Mus musculus [10] = experiment: Toxicity in mouse xenografted with human U87MG cells assessed as change in body weight at 2 mg/kg, ip administered as q3w/14 days regime (reference value: 23.12%); type: organism-based, U-87MG ATCC; conditions: in vivo, 336 h
Mus musculus [11] = experiment: Toxicity in mouse xenografted with human U87MG cells assessed as death at 2 mg/kg, ip administered as q3w/14 days regime; type: organism-based, U-87MG ATCC; conditions: in vivo, 336 h
[12] = Antitumor activity against human U87MG cells xenografted in mouse assessed as tumor volume at 0.5 mg/kg, ip administered as q3w/14 days regime relative to control; type: functional, U-87MG ATCC; outline: as §3
[13] = Antitumor activity against human U87MG cells xenografted in mouse assessed as tumor volume at 2 mg/kg, ip administered as q3w/14 days regime relative to control; type: functional, U-87MG ATCC; outline: as §3
MCF7 [14] = experiment: Drug level in human MCF7 cells at 10^-5 M after 2 days by HPLC analysis; type: ADME, cell-based; conditions: mcf7, 48 h, 10 µM; outline: as §2
[15] = biological target: T1, DNA topoisomerase 1 (Homo sapiens) (UniProt P11387); experiment: Inhibition of topoisomerase 1 (unknown origin) assessed as reduction in enzyme-mediated relaxation of supercoiled pBR322 DNA at 100 uM after 30 mins by agarose gel electrophoresis
T1 sequence (whole entry): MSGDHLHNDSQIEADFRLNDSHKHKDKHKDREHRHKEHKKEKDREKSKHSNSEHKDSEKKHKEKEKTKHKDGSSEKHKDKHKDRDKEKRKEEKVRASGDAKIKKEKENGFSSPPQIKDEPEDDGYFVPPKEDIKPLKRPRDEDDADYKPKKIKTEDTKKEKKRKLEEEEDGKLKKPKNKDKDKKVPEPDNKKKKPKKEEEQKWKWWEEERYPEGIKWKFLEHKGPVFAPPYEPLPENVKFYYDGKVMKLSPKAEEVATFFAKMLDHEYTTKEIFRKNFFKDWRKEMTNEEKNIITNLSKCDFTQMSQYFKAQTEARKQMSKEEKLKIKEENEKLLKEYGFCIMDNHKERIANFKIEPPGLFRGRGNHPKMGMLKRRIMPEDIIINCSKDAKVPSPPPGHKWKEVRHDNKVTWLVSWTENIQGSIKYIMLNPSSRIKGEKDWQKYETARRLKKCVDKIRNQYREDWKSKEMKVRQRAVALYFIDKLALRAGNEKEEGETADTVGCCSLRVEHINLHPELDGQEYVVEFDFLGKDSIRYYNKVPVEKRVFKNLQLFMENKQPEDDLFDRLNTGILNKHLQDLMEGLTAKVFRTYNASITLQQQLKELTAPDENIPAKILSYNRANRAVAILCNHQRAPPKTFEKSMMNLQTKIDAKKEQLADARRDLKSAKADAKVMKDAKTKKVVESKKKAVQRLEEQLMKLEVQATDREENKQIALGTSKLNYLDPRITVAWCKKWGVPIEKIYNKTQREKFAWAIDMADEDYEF

Mus musculus [16] = experiment: Toxicity in mouse xenografted with human U87MG cells assessed as overt signs of symptoms at 2 mg/kg, ip administered as q3w/14 days regime; type: organism-based, U-87MG ATCC; conditions: in vivo, 336 h
Mus musculus [17] = experiment: Toxicity in mouse xenografted with human U87MG cells assessed as change in body weight at 0.5 mg/kg, ip administered as q3w/14 days regime (reference value: 23.12%); type: organism-based, U-87MG ATCC; conditions: in vivo, 336 h
Mus musculus [18] = experiment: Toxicity in mouse xenografted with human U87MG cells assessed as death at 0.5 mg/kg, ip administered as q3w/14 days regime; type: organism-based, U-87MG ATCC; conditions: in vivo, 336 h

Row | Compound | pIC50 (HT-29) | Retention_time (MCF7 [1]) | pIC50 [2] | pIC50 [3] | pIC50 (MCF7 [4]) | pIC50 (MDA-MB-231) | pIC50 (U-251) | also measured
1 | CCc1c2c(nc3ccc(O)cc13)-c1cc3c(c(=O)n1C2)COC(=O)[C@]3(O)CC [7-ETHYL-10-HYDROXYCAMPTOTHECIN] | 7.27 | 8.85 min | 7.52 | 8.10 | 6.29 | 5.71 | 7.68 | 
2 | CCc1c2c(nc3ccc(B4OC(C)(C)C(C)(C)O4)cc13)-c1cc3c(c(=O)n1C2)COC(=O)[C@]3(O)CC |  |  |  |  |  |  |  | T/C [5]: 8.39%; Activity (Mus musculus [6]): Non-toxic; Activity (Mus musculus [7]): 15.88%
3 | CCc1c2c(nc3ccc(B(O)O)cc13)-c1cc3c(c(=O)n1C2)COC(=O)[C@]3(O)CC | 7.33 | 12.87 min | 7.33 | 7.74 | 6.20 | 5.37 | 7.44 | Drug metabolism [8]: Dose-dependent effect; Activity (Mus musculus [9]): Non-toxic; Activity (Mus musculus [10]): 2.11%; Activity (Mus musculus [11]): Non-toxic; T/C [12]: 105.99%; T/C [13]: 28.1%; Drug uptake (MCF7 [14]): 59%; inhibition [15]: Active; Activity (Mus musculus [16]): Non-toxic; Activity (Mus musculus [17]): 12.69%; Activity (Mus musculus [18]): Non-toxic
